High-throughput results: PubChem BioAssay, Broad Institute
This is a sample that favours compounds with a hit; in the whole collection about 5.8% have one here.
T cruzi growth-1: blocks T. cruzi growth in NIH3T3 culture; T. cruzi beta-gal in NIH3T3, GalScreen luminescence, 90 h; inhibition, % at 8.34 µM; actives 5.9% (n = 77,000);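 active = mean inhibition above about 93%, with at least 55% of replicates each passing it, limit read from the data, passing the limit was not always enough; inconclusive = only one of those two conditions holds; inactive = neither condition holds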
GASC1 inh: blocks human GASC-1 (KDM4C) demethylase activity | Q9H3R0 | GST-KDM4C 2-372, H3K9me3 peptide, LANCE TR-FRET | inhibition, % at 12.5 µM | actives 0.15% (n = 96,000);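 active = mean replicate inhibition above about 25%, with at least 55% of replicates also reaching it, limit read from the data, passing the limit was not always enough; inconclusive = only one of those two conditions met; inactive = neither condition met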
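Material: N-terminal GST-fused human GASC-1 (KDM4C) fragment, residues 2-372. Input: 10 nM enzyme. Incubation: enzyme reaction 30 min, then detection 60 min, both room temperature. Doses: one test concentration per compound. Read-out basis: inhibition from TR-FRET ratio decrease. Detection: LANCE TR-FRET, excitation 340 nm, emissions 618 and 671 nm.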
IDH1 mut inh: IDH1 R132H (human) inhibition; O75874; IDH1 R132H reductase, diaphorase/resazurin fluorescence, 60 min; inhibition, % at 10 µM; actives 0.18% (n = 70,000); AID 624101; in the data active = inhibition above about 34%; inconclusive = no clear call, values can overlap the other calls; inactive = below about 11%;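 also: 0% = DMSO and 100% = no enzyme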
Target sequence (O75874 whole entry R132H): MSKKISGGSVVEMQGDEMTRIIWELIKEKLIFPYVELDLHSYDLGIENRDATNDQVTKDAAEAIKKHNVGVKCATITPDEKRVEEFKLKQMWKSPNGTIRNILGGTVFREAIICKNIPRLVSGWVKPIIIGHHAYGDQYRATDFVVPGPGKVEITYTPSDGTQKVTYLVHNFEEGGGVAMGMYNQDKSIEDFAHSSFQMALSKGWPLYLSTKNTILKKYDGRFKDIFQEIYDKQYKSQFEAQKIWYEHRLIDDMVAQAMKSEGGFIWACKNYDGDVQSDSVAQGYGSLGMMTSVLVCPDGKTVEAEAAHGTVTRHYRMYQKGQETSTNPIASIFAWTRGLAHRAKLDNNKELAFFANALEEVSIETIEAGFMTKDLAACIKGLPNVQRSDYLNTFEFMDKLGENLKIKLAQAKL
Pf Dd2 inh: inhibitors of Plasmodium falciparum Dd2 growth; activity change, % at 10 µM; actives 2.3% (n = 94,000); P. falciparum Dd2 growth, SYBR Green, 72 h; stronger effect = lower value; in the data active = activity change below about -80%; inconclusive = no clear call, values can overlap the other calls
T cruzi growth-2: inhibitors of T. cruzi proliferation. shares compounds with T cruzi growth-1. T. cruzi beta-gal in NIH3T3, GalScreen luminescence, 90 h. inhibition, % at 8.35 µM. actives 72% (n = 5,600);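 active = mean replicate inhibition above about 95% and at least 55% of replicates individually reaching it, limit read from the data; inconclusive = only one of the two criteria is met; inactive = neither criterion is met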
T cruzi growth-3: Trypanosoma cruzi proliferation inhibition; shares compounds with T cruzi growth-1; T. cruzi beta-gal in NIH3T3, GalScreen luminescence, 90 h; inhibition, % at 2.09 µM; actives 21% (n = 5,600); AID 651740;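 active = mean inhibition above about 95%, with at least 55% of replicates also reaching it, limit read from the data; inconclusive = meets just one of the two conditions; inactive = meets neither condition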;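 also: plate controls were neutral control median for no effect and positive control median for full effect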
3T3 cytotox: NIH/3T3 (mouse) viability loss; shares compounds with T cruzi growth-1; NIH/3T3 viability, CellTiter-Glo ATP luminescence, 90 h; cytotoxicity (signal decrease), % at 8.35 µM; actives 14% (n = 5,600); AID 651742;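 active = mean signal decrease across replicates above about 35% based on untreated-well scatter, with enough replicates individually passing, limit read from the data; inconclusive = no rule stated though some were filed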;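 also: 0% = median of neutral control wells and 100% = median of positive control wells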
NIH3T3 tox 2: cytotoxicity in mouse NIH/3T3 fibroblasts. shares compounds with T cruzi growth-1. NIH/3T3 viability, CellTiter-Glo ATP luminescence, 90 h. inhibition, % at 24.9 µM. actives 56% (n = 5,600). AID 651744;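 active = mean loss of cell viability signal at or above a set limit, and enough replicates individually reaching it; inconclusive = meets only the mean limit or only the replicate share; inactive = meets neither condition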;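 also: 0% = median of neutral control wells and 100% = median of positive control wells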
An asterisk follows results filed as active; ? = inconclusive; · = not tested or not shown.

SMILES	T cruzi growth-1	GASC1 inh	IDH1 mut inh	Pf Dd2 inh	T cruzi growth-2	T cruzi growth-3	3T3 cytotox	NIH3T3 tox 2
COc1ccc(S(=O)(=O)N(C)C[C@@H]2OCCCC[C@@H](C)Oc3ccc(NC(=O)Nc4ccccc4)cc3C(=O)N([C@@H](C)CO)C[C@H]2C)cc1	?	-1	-1	-74	111*	67	-3	5
C[C@H]1CCCCO[C@H](CN(C)S(=O)(=O)c2ccc(Cl)cc2)[C@@H](C)CN([C@@H](C)CO)C(=O)c2cc(NS(=O)(=O)c3ccc(F)cc3)ccc2O1	103*	2	1	-48	?	110*	-25	-7
N#C[C@@H]1[C@@H](c2ccc(C#Cc3cccnc3)cc2)[C@@H](CO)N1C(=O)C1CC1	37	0	·	15	·	·	·	·
C[C@@H]1CN([C@@H](C)CO)C(=O)CCCn2cc(nn2)CO[C@@H]1CN(C)C(=O)c1ccc(N2CCN(C)CC2)cc1	9	0	1	-16	·	·	·	·
C[C@H](CO)N1C[C@H](C)[C@H](CN(C)C(=O)NC2CCCCC2)Oc2ncc(C#Cc3ccccc3)cc2C1=O	98*	·	0	-45	106*	53	41*	58*
Cc1ccc(S(=O)(=O)N(C)C[C@H]2OCCCC[C@H](C)Oc3ccc(NC(=O)Nc4ccc(F)cc4)cc3C(=O)N([C@H](C)CO)C[C@H]2C)cc1	·	0	1	?	·	·	·	·
O=C(NCc1ccc(F)cc1)[C@@H]1[C@@H](CO)[C@@H]2Cn3c(cccc3=O)[C@H]1N2Cc1ccncc1	-7	-2	·	1	·	·	·	·
COc1ccc(C#Cc2ccc([C@@H]3[C@@H](CO)N4CCCCN(C(=O)Nc5ccc(F)cc5)C[C@@H]34)cc2)cc1	112*	-1	·	-29	102*	106*	4	104*
CCCNC(=O)C[C@@H]1CC[C@@H]2[C@H](COC[C@@H](O)CN2Cc2ccccc2F)O1	111*	0	·	-30	31	-14	-16	0
C[C@H]1CN([C@@H](C)CO)C(=O)c2cc(NC(=O)Nc3ccc(C(F)(F)F)cc3)ccc2O[C@H]1CN(C)Cc1ccc(-c2ccccc2)cc1	118*	0	0	8	106*	?	29	104*
C[C@@H]1CN([C@@H](C)CO)C(=O)Cc2cc(NC(=O)c3ccncc3)ccc2O[C@@H]1CN(C)Cc1ccc(Oc2ccccc2)cc1	100	0	·	-11	·	·	·	·
COc1cc(/C=C/C(=O)NCCSc2c[nH]c3ccccc23)cc(OC)c1OC	·	·	-6	·	·	·	·	·
C[C@@H]1CN([C@@H](C)CO)C(=O)c2cc(NC(=O)Nc3ccc(F)cc3)ccc2O[C@@H](C)CCCCO[C@H]1CN(C)C(=O)C1CCCCC1	82	0	2	-52	·	·	·	·
Cc1ccc(S(=O)(=O)N(C)C[C@H]2OCCCC[C@H](C)Oc3ccc(NS(C)(=O)=O)cc3C(=O)N([C@@H](C)CO)C[C@H]2C)cc1	6	2	·	-15	·	·	·	·
COc1ccc(CNC(=O)C[C@@H]2C=C[C@H](NS(=O)(=O)c3cccc(OC)c3)[C@H](CO)O2)cc1	·	0	0	·	·	·	·	·
C[C@@H]1CN([C@@H](C)CO)C(=O)c2cc(NC(=O)Nc3cccc4ccccc34)ccc2O[C@@H]1CN(C)Cc1ccc(C(F)(F)F)cc1	106*	-1	0	33	106*	107*	53*	46*
Cc1cc(C(=O)Nc2cccc3c2O[C@H](CN(C)Cc2ccc(C(=O)Nc4ccccc4N)cc2)[C@@H](C)CN([C@@H](C)CO)C3=O)n(C)n1	106*	-3	·	-87*	106*	86	10	23
C[C@@H]1CCCCO[C@@H](CN(C)Cc2ccc(C(=O)Nc3ccccc3N)cc2)[C@@H](C)CN([C@H](C)CO)C(=O)c2cc(NS(=O)(=O)c3cccs3)ccc2O1	·	0	·	?	·	·	·	·
C[C@@H]1CN([C@H](C)CO)S(=O)(=O)c2ccc(C3=CCCCC3)cc2O[C@@H]1CN(C)C(=O)c1ccccc1	91	-2	2	-19	·	·	·	·
Cc1ccccc1-c1ccc([C@H]2[C@H](CO)N3CCCCN(C(=O)Nc4ccc(F)cc4)C[C@@H]23)cc1	109*	-1	·	-41	96*	88	42*	106*
C[C@@H]1CCCCO[C@H](CN(C)C(=O)Nc2cccc3ccccc23)[C@H](C)CN([C@@H](C)CO)C(=O)c2cc(NC(=O)C3CCCCC3)ccc2O1	78	-8	·	-73	·	·	·	·
COc1ccc(NC(=O)N(C)C[C@@H]2OCCCC[C@H](C)Oc3ccc(NC(=O)NC(C)C)cc3C(=O)N([C@H](C)CO)C[C@@H]2C)cc1	72	1	·	-42	·	·	·	·
C[C@@H]1CN([C@H](C)CO)C(=O)CCCn2cc(nn2)CO[C@@H]1CN(C)C(=O)Nc1cccc(F)c1	11	-1	·	9	·	·	·	·
C[C@@H]1CCCCO[C@@H](CN(C)Cc2ccc3c(c2)OCO3)[C@@H](C)CN([C@@H](C)CO)C(=O)c2cc(NC(=O)Nc3cccc4ccccc34)ccc2O1	?	-1	1	-47	102*	106*	14	21
C=CCn1c(CSc2nc(N)cc(N)n2)n[nH]c1=S	·	·	1	·	·	·	·	·
SMILES	T cruzi growth-1	GASC1 inh	IDH1 mut inh	Pf Dd2 inh	T cruzi growth-2	T cruzi growth-3	3T3 cytotox	NIH3T3 tox 2
COc1ccc2c3c(n(C)c2c1)[C@H](CO)N(C(=O)Nc1ccc(F)cc1)CC31CCN(C(=O)Nc2ccc(F)cc2F)CC1	·	-1	·	-59	·	·	·	·
CN(C)CC(=O)N1CCCCN2[C@H](C1)[C@H](c1ccc(/C=C/c3ccccc3)cc1)[C@@H]2CO	75	-1	·	-5	·	·	·	·
O=C(CSc1nc(-c2ccccc2)cc(C(F)(F)F)n1)N1CCCc2ccccc21	·	·	-1	·	·	·	·	·
CCn1c(SCC(=O)Nc2cc(C)ccc2OC)nnc1-c1ccc(Cl)cc1	·	·	0	·	·	·	·	·
O=C(c1cccc(F)c1)N1CCCCN2[C@H](CO)[C@H](c3ccc(-c4cccnc4)cc3)[C@@H]2C1	?	0	·	1	103*	95	-4	-17
CS(=O)(=O)N1CCCCN2[C@H](CO)[C@@H](c3ccc(C#Cc4ccccn4)cc3)[C@H]2C1	?	2	·	9	91	9	-6	2
COc1ccc(S(=O)(=O)N(C)C[C@@H]2Oc3ccc(NC(=O)Nc4ccc(C(F)(F)F)cc4)cc3C(=O)N([C@@H](C)CO)C[C@@H]2C)cc1	?	-5	1	-16	102*	57	?	46*
